Compounds with a hit are over-represented: about 3.7% of the library has one in this group of screens.
NPY-Y1 PAM-ag = potentiators or agonists of human neuropeptide Y receptor Y1 | 220,000 tested, 0.37% active | AID 1304 | activation, % at 3.6 µM | P25929 | NPY-Y1 expressing cells, potentiator/agonist activation; in the data active = activation above about 33%, passing the limit was not always enough;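 also: cells stimulated with NPY at EC10 then isoproterenol at EC100; 0% = low agonist plus stimulus and 100% = saturating agonist plus stimulus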
Target sequence (P25929 whole entry, looked up): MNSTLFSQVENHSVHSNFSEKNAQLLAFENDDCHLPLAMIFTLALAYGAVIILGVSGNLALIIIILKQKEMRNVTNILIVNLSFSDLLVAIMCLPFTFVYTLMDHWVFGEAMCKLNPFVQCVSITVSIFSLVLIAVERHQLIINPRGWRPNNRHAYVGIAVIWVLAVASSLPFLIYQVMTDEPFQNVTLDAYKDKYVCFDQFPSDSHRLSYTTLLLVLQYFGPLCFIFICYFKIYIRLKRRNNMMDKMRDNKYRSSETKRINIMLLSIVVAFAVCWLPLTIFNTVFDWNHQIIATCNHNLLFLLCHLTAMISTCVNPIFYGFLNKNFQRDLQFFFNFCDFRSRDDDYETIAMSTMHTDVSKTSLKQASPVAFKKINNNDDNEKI
Furin inhibitor = blocks human furin protease activity. purified furin, fluorogenic substrate cleavage. inhibition, % at 20 µM or 30 µM. 220,000 tested, 0.061% active. AID 463115; in the data active = inhibition above about 25%
NPY Y2 blocker = antagonists of human neuropeptide Y receptor Y2. P49146. NPY-Y2 expressing cells, antagonist mode. inhibition, % at 2.7 µM. 140,000 tested, 0.99% active. AID 793; in the data active = inhibition above about 17%;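 also: 0% = vehicle with agonist challenge and 100% = reference antagonist with challenge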
Target sequence (P49146 whole entry, looked up): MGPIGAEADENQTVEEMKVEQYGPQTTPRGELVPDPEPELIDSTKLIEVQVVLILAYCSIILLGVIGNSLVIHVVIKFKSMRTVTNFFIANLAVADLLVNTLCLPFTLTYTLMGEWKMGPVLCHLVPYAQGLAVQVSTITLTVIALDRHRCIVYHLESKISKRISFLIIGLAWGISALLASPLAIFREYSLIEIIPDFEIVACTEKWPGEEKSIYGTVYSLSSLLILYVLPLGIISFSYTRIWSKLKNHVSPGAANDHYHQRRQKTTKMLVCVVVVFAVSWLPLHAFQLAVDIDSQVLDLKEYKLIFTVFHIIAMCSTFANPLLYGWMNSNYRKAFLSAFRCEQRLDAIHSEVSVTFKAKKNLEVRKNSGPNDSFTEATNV
KCC2 mod = modulators of human KCC2 chloride dependent transport. KCC2 cells, thallium flux FluoZin-2 fluorescence. B-score of Tl+ flux slope (higher = more flux/activation; lower = inhibition) at 10 µM. AID 1456. Q9H2X9. 190,000 tested, 2.2% active;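 active = thallium flux slope and its plate-corrected score both differing from the plate sample mean at a set confidence after two filtering rounds, in either direction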;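 also: slope of fluorescence scaled to starting intensity during 10 to 20 s after thallium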
NPY-Y1 antag = NPY-Y1 (human) receptor antagonism. P25929. HEK293-CNG Y1 cells, membrane potential fluorescence; NPY at EC95, then isoproterenol. inhibition, % at 3.6 µM. 200,000 tested, 1% active;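 active = inhibition above the campaign mean inhibition of all tested compounds plus 3 SD, cut at about 20% in these data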;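 also: 0% = DMSO wells given NPY plus isoproterenol and 100% = isoproterenol alone without NPY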
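Material: HEK293 Y1/CNG channel cell line; also added: NPY (25 nM), isoproterenol (1 µM), Ro 20-1724 (25 µM); doses: one concentration, 3.6 µM, in 0.4% DMSO; schedule: compound incubation 1 h at room temperature, readout 45 min post-stimulation; technique: membrane potential fluorescence; measure: fluorescence ratio normalized to % inhibition between controls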
NPY2 pot ag = potentiates or activates human NPY-Y2 receptor; cells expressing NPY-Y2, potentiator/agonist read-out; activation, % at 3.6 µM; 220,000 tested, 0.45% active; AID 1359; in the data active = activation above about 27%;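 also: cells stimulated with NPY near EC25 plus isoproterenol at EC100; 0% = vehicle plus submaximal agonist and 100% = vehicle plus saturating agonist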
KCC2 secondary = KCC2 (human) modulation, secondary assay | shares compounds with KCC2 mod | HEK293-KCC2, thallium flux, FluoZin2 fluorescence; active compounds read high | normalised thallium flux (F/F0 slope) at 10 µM | 3,700 tested, 15% active;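 active = thallium flux slope above the same plate's solvent-only control mean plus 3 SD; inconclusive = the two replicate wells disagree; inactive = no significant difference from solvent-only control wells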
KCC2 bumet counter = thallium flux despite bumetanide block in KCC2 cells, secondary assay 3; shares compounds with KCC2 mod; HEK293-KCC2 + bumetanide/ouabain, thallium flux FluoZin2; active compounds read high; normalized thallium flux at 10 µM; AID 1714; 3,700 tested, 49% active;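 active = thallium entry rate above the same plate's blocked-transporter control wells by more than 3 SD; inconclusive = the two repeat wells disagree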;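 also: raw slope of fluorescence over initial fluorescence between 10 and 20 s after thallium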
KCC2 secondary2 = confirmation of human KCC2 transport modulators; shares compounds with KCC2 mod; HEK293-KCC2, thallium flux FluoZin2 fluorescence; actives lie on both sides; F/F0 rise rate, 10–20 s post-thallium; normalized thallium flux at 10 µM; 3,700 tested, 23% active;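 active = thallium flux slope more than 3 SD above or below the plate's solvent-only control mean, mostly below; inconclusive = the two repeat wells disagreed; inactive = no significant shift from solvent-only controls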;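 also: raw slope with 0.1% DMSO as baseline and bumetanide as block control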
HEK counter1 = counter-screen for KCC2 modulators: effect in parental HEK293 cells; AID 1716; thallium flux rate (normalised fluorescence) at 10 µM; thallium flux FluoZin2, ouabain; baseline-ratio fluorescence slope, 10–20 s after thallium; shares compounds with KCC2 mod; 3,700 tested, 46% active;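 active = thallium flux rate significantly above the same plate's solvent-only control wells, beyond their mean plus 3 SD; inconclusive = the two replicate wells gave conflicting results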
KCC2 ouabain = KCC2 (human) modulation, ouabain retest; shares compounds with KCC2 mod; HEK293-KCC2, thallium flux FluoZin2 fluorescence; bidirectional: low = inhibitor, high = activator; raw Tl+ flux slope (below DMSO = inhibition, above = activation) at 10 µM; 3,700 tested, 48% active; AID 1717;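 active = thallium flux slope beyond 3 SD from same-plate DMSO control mean in most replicates, usually higher, sometimes lower; inconclusive = repeat tests gave conflicting results; inactive = no significant difference from controls in most replicates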;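 also: slope of initial-normalized fluorescence between seconds 10 and 20 after thallium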
HEK293 Tl flux2 = acts in parental HEK cells, second KCC2 counter-screen; thallium flux slope at 10 µM; HEK293 parental, thallium flux FluoZin-2 fluorescence slope; shares compounds with KCC2 mod; AID 1718; 3,700 tested, 33% active;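 active = thallium flux slope above the same plate's solvent-control mean plus 3 SD in both duplicate wells; inconclusive = duplicate wells that disagreed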;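 also: run without ouabain in cells lacking the KCC2 cotransporter; slope of fluorescence scaled to its starting value between 10 and 20 s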
An asterisk follows results filed as active; ? = inconclusive; nt = not tested or not shown.

SMILES | NPY-Y1 PAM-ag | Furin inhibitor | NPY Y2 blocker | KCC2 mod | NPY-Y1 antag | NPY2 pot ag | KCC2 secondary | KCC2 bumet counter | KCC2 secondary2 | HEK counter1 | KCC2 ouabain | HEK293 Tl flux2
Cc1ccc2cccc(NC(=S)NC(=O)c3c(Br)cnn3C)c2n1 | -24.3 | -6.5 | 1.4 | 5.72* | 9.6 | -6.3 | 0.00669 | 0.0151* | 0.0268 | 0.0145* | 0.0287* | 0.0122*
Cc1cc(C)c2[nH]c(O)c(N=NC3=NC(=O)CS3)c2c1 | 39.3 | -24.9 | nt | 0.509 | nt | 23.4 | nt | nt | nt | nt | nt | nt
CO/N=C(/CS(=O)(=O)c1ccc(C)cc1)c1ccc(OC)cc1 | -23.2 | -9.3 | 3.4 | 0.182 | -0.1 | -2.0 | nt | nt | nt | nt | nt | nt
O=C(CSc1nnnn1-c1ccccc1)CSc1nnnn1-c1ccccc1 | 0.3 | -26.7 | 2.6 | nt | 1.1 | 8.0 | 0.00707 | 0.00456 | 0.0281 | ? | 0.0257* | 0.00979
Cc1ccc(-c2oc3ccccc3c(=O)c2OCC(=O)O)cc1 | 9.7 | -20.1 | nt | 0.0278 | -2.5 | 5.7 | nt | nt | nt | nt | nt | nt
CC(O)CNCCOc1ccccc1OCc1ccccc1 (stereo unspecified) | -16.1 | -17.0 | nt | 0.0792 | 9.3 | -2.2 | nt | nt | nt | nt | nt | nt
CNc1nc(-c2ccc3c(c2)CCN3C(=O)c2ccccc2F)cs1 | 8.5 | -19.4 | nt | -4.26* | 1.6 | 0.2 | 0.009 | 0.00654 | 0.0348 | 0.00363 | 0.0188 | 0.0112
Fc1cccc(Cl)c1CNCc1ccccc1Cl | 1.2 | -10.1 | 1.4 | 0.727 | 6.1 | -20.0 | nt | nt | nt | nt | nt | nt
COc1ccc(C2CCCN2C(=O)Nc2ccc(Cl)cc2)cc1OC (stereo unspecified) | -3.2 | -31.4 | 5.7 | -3.35* | 5.2 | 5.3 | 0.00657 | 0.0049 | 0.0302 | 0.00749 | ? | 0.011
O=C(N=Nc1ccc(NOC(=O)c2ccccc2Br)cc1)c1ccccc1O | 6.5 | -12.2 | nt | 4.19* | 2.7 | 3.1 | 0.0097 | 0.0209* | 0.0292 | 0.0131* | ? | 0.0097
O=C(Cc1ccc(-n2cccc2)cc1)N1CCN(c2ccccc2F)CC1 | 2.7 | -6.5 | 5.0 | -6.79* | 9.4 | -15.6 | 0.00785 | 0.00549 | 0.0324 | 0.00378 | 0.0159* | 0.0121
O=S(=O)(NCc1csc(-c2cccs2)n1)c1cccs1 | 2.6 | -13.6 | nt | -4.11 | nt | -6.6 | nt | nt | nt | nt | nt | nt
Cc1c(Cl)cccc1-n1c(SCC(=O)NCc2cccs2)nnc1-c1ccncc1 | 16.4 | -4.2 | -1.9 | -1.19 | -5.1 | 12.2 | 0.00985 | 0.00573 | 0.0365 | 0.00974* | 0.0203 | 0.011
O=C(N/N=C/c1ccc[nH]1)c1sc2ccccc2c1Cl | -17.2 | 0.4 | 4.6 | 9.75* | -3.5 | 1.9 | 0.0138* | 0.0938* | 0.029 | 0.0238* | 0.0502* | 0.0111*
O=C(NC(=S)NCc1cccnc1)c1cc2ccccc2o1 | 7.7 | -24.1 | nt | 41.5* | 3.4 | 6.5 | 0.0302* | 0.0881* | 0.0493* | 0.0488* | 0.0534* | 0.0481*
COC(=O)c1ccc(OC)c(CSc2nnc(COc3ccc(OC)cc3)o2)c1 | -19.8 | -4.0 | 9.9 | -0.595 | 11.4 | -11.4 | nt | nt | nt | nt | nt | nt
COC(=O)c1sccc1-n1cccc1C(=O)C(=O)N1CC(C)OC(C)C1 (stereo unspecified) | 8.1 | -9.6 | -0.7 | 0.0517 | -3.2 | 5.8 | nt | nt | nt | nt | nt | nt
CC1Cc2ccccc2N1C(=O)CN(C)S(=O)(=O)c1cccc2cccnc12 (stereo unspecified) | -0.7 | -32.7 | 2.2 | nt | 2.1 | -10.8 | 0.00558 | 0.00549 | 0.0227* | 0.00724 | ? | 0.0105
Cc1ccc(O)c(N=Cc2cc(Cc3ccccc3)cc([N+](=O)[O-])c2O)c1 | -21.4 | -14.1 | nt | -3.83* | 2.3 | 0.0 | 0.00672 | ? | 0.0321 | 0.00349 | 0.0143* | ?
CCCc1nnc(NC(=O)c2cccnc2)s1 | 12.9 | -17.7 | nt | 0.358 | nt | 4.0 | nt | nt | nt | nt | nt | nt
Cc1noc(C)c1CN1C(=O)NC2(CCc3ccccc3C2)C1=O (stereo unspecified) | -3.1 | -23.1 | 2.7 | 0.119 | 11.1 | 14.1 | 0.00971 | 0.00685 | 0.0336 | 0.00737 | 0.0217 | 0.01
CC(C)c1ccc(NC(=S)NNC(=O)c2cccs2)cc1 | 2.3 | -19.4 | nt | 24.9* | 3.9 | 6.0 | ? | 0.0376* | 0.0274 | 0.0183* | ? | ?
Cc1sc(NC(=O)CSC2=NCCS2)nc1-c1ccccc1 | 6.3 | -3.5 | 0.9 | nt | 0.7 | -3.9 | 0.00783 | 0.0041 | 0.0328 | 0.00394 | 0.0191 | 0.0108
O=C(OCC(=O)c1c[nH]c2ccccc12)c1ccco1 | -8.7 | -19.0 | -0.1 | nt | -2.4 | 7.8 | nt | nt | nt | nt | nt | nt
Cc1cnc(C(=O)OCC(=O)N2c3ccccc3CC2C)cn1 (stereo unspecified) | 15.2 | -17.8 | nt | nt | 2.2 | -4.1 | nt | nt | nt | nt | nt | nt
C=CCn1c(SCC(N)=O)nc2scc(-c3ccc(C)o3)c2c1=O | 3.0 | -2.1 | nt | 36.9* | 3.8 | 8.0 | 0.00729 | 0.0282* | 0.0469* | 0.037* | 0.0416* | 0.035*
O=C(CSc1ccc(-c2ccccc2)nn1)Nc1ccc2c(c1)OCCO2 | 1.2 | -11.5 | 2.6 | -6.19* | -4.2 | -15.1 | 0.00801 | 0.00489 | 0.0222* | 0.00642 | 0.014* | 0.00975
COc1ccc(S(=O)(=O)N(C)CC(=O)O)c2ccccc12 | -23.1 | -14.2 | 3.2 | 3.02* | 12.1 | -10.1 | 0.00661 | 0.0048 | 0.0295 | 0.00802 | 0.0185 | 0.0115
O=C(Oc1c(-c2ccccc2)c(=O)n2c3c(cccc13)CC2)c1ccccc1 | -28.3 | -15.8 | nt | -4.38* | nt | -42.0 | 0.0142 | 0.00351 | 0.0273 | 0.00537* | 0.0132* | 0.00724*
CCC(=O)N1CCN(c2ccccc2NC(=O)COc2ccccc2Cl)CC1 | -8.7 | -6.4 | 14.3 | nt | 6.8 | -19.6 | 0.00789 | ? | 0.0374 | ? | 0.0195 | 0.0103
